Reference: ChEMBL document CHEMBL4396951, “Optimization and anti-inflammatory evaluation of methyl gallate derivatives as a myeloid differentiation protein 2 inhibitor” (Bioorg Med Chem, 2019)
Calls of active or inactive are those of the source.

How the values were obtained:
Peritoneal macrophage [1] = test: Antiinflammatory activity in C57BL/6 mouse primary peritoneal macrophages assessed as inhibition of LPS-induced IL-6 production at 10 uM preincubated for 30 mins followed by LPS stimulation and measured after 24 hrs by sandwich ELISA; type: functional, cell-based
Summary of the method: (§1)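 Thioglycollate-elicited mouse peritoneal macrophages in RPMI-1640/10% FBS. Compound pretreatment for 30 min (10 μM for single-point screening, graded concentrations for dose-response), then 0.5 μg/mL LPS for 24 h. TNF-α and IL-6 in culture medium measured by sandwich ELISA and normalized to total protein in cell lysates; n = 3.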

Peritoneal macrophage [2] = test: Antiinflammatory activity in C57BL/6 mouse primary peritoneal macrophages assessed as inhibition of LPS-induced IL-6 production at 10 uM preincubated for 30 mins followed by LPS stimulation and measured after 24 hrs by sandwich ELISA relative to control; type: functional; settings: C57BL/6, Peritoneal macrophage; summary of the method: as §1
Peritoneal macrophage [3] = test: Antiinflammatory activity in C57BL/6 mouse primary peritoneal macrophages assessed as inhibition of LPS-induced TNFalpha production at 10 uM preincubated for 30 mins followed by LPS stimulation and measured after 24 hrs by sandwich ELISA relative to control; type: functional; settings: C57BL/6, Peritoneal macrophage; summary of the method: as §1
Peritoneal macrophage [4] = test: Antiinflammatory activity in C57BL/6 mouse primary peritoneal macrophages assessed as inhibition of LPS-induced TNFalpha production preincubated for 30 mins followed by LPS stimulation and measured after 24 hrs by sandwich ELISA; type: functional, cell-based; summary of the method: as §1
Peritoneal macrophage [5] = test: Antiinflammatory activity in C57BL/6 mouse primary peritoneal macrophages assessed as inhibition of LPS-induced TNFalpha production at 10 uM preincubated for 30 mins followed by LPS stimulation and measured after 24 hrs by sandwich ELISA; type: functional, cell-based; summary of the method: as §1
[6] = Stability of compound in pH 7.4 phosphate buffer at 20 uM measured up to 25 mins by UV-VIS spectroscopy; type: physicochemical; settings: pH 7.4, 25 min
Peritoneal macrophage [7] = test: Antiinflammatory activity in C57BL/6 mouse primary peritoneal macrophages assessed as inhibition of LPS-induced IL-6 production preincubated for 30 mins followed by LPS stimulation and measured after 24 hrs by sandwich ELISA; type: functional, cell-based; summary of the method: as §1
Mus musculus [8] = test: Antiinflammatory activity in oral dosed LPS-induced C57BL/6 mouse model of acute lung injury assessed as reduction in ICAM-1 mRNA expression in lung tissue after 6 hrs by qRT-PCR analysis; type: functional, organism-based
Summary of the method: (§2)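 Male C57BL/6 mice dosed orally with compound (10 or 20 mg/kg/day in 0.5% CMC-Na, 3 days), then LPS challenge. Lungs harvested 6 h later; RNA extracted with TRIZOL and TNF-α, IL-6, ICAM-1, VCAM-1 and MCP-1 mRNA measured by qRT-PCR.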

Peritoneal macrophage [9] = test: Antiinflammatory activity in C57BL/6 mouse primary peritoneal macrophages assessed as inhibition of LPS-induced IL-6 mRNA expression preincubated for 30 mins followed by LPS stimulation and measured after 6 hrs by qRT-PCR analysis; type: functional, cell-based
Summary of the method: (§3)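 Thioglycollate-elicited peritoneal macrophages (C57BL/6 mice, 3 mL 6% thioglycollate i.p.), harvested by PBS/30 μM EDTA lavage, cultured in RPMI-1640 with 10% FBS at 37 °C, 5% CO2. Pretreatment with compound at graded concentrations for 30 min, then LPS for 6 h. TRIZOL RNA extraction; qRT-PCR with values normalized to β-actin mRNA.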

Mus musculus [10] = test: Antiinflammatory activity in LPS-induced C57BL/6 mouse model of acute lung injury assessed as reduction in total cells in BALF at 10 to 20 mg/kg/day, po for 3 days followed by LPS-stimulation measured after 6 hrs by cell counting based method; type: functional, organism-based
Summary of the method: (§4)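 Male C57BL/6 mice (18–22 g) randomized to four groups. Compound given orally in 0.5% CMC-Na at 10 or 20 mg/kg/day for 3 consecutive days; controls received vehicle. LPS challenge; killed 6 h later. Left-lung BALF (saline 3 × 0.5 mL) centrifuged at 1000 rpm, 10 min, 4 °C: supernatant used for protein and ELISA TNF-α/IL-6, pellet for total cell count. Serum cytokines also measured by ELISA. Wet/dry ratio from middle right lobe dried at 65 °C for 72 h. Lung sections (5 μm) stained with H&E or for CD68 by IHC (citrate antigen retrieval, pH 6.5; DAB detection); n = 3.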

Mus musculus [11] = test: Antiinflammatory activity in LPS-induced C57BL/6 mouse model of acute lung injury assessed as reduction in macrophage infiltration by measuring CD68 expression at 10 to 20 mg/kg/day, po for 3 days followed by LPS-stimulation measured after 6 hrs by immunohistochemistry; type: functional, organism-based; summary of the method: as §4
Mus musculus [12] = test: Antiinflammatory activity in oral dosed LPS-induced C57BL/6 mouse model of acute lung injury assessed as reduction in TNFalpha levels in serum for 3 days followed by LPS-stimulation measured after 6 hrs; type: functional, organism-based; summary of the method: as §4
Peritoneal macrophage [13] = test: Antiinflammatory activity in C57BL/6 mouse primary peritoneal macrophages assessed as inhibition of LPS-induced VCAM1 mRNA expression preincubated for 30 mins followed by LPS stimulation and measured after 6 hrs by qRT-PCR analysis; type: functional, cell-based; summary of the method: as §3
Mus musculus [14] = species on record: Mus musculus; test: Inhibition of MAPK in C57BL/6 mouse primary peritoneal macrophages assessed as reduction in P38 phosphorylation at 10 uM preincubated for 30 mins followed by LPS-stimulation measured after 20 mins by Western blot analysis
Summary of the method: (§5)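 Peritoneal macrophages pretreated with vehicle (DMSO) or 10 μM compound for 30 min, then 0.5 μg/mL LPS for 20 min. Total protein run on 10% SDS-PAGE and blotted to PVDF. p-JNK/JNK, p-p38/p38 and p-ERK/ERK detected by western blot and quantified by densitometry; n = 3.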

Peritoneal macrophage [15] = test: Antiinflammatory activity in C57BL/6 mouse primary peritoneal macrophages assessed as inhibition of LPS-induced ICAM1 mRNA expression preincubated for 30 mins followed by LPS stimulation and measured after 6 hrs by qRT-PCR analysis; type: functional, cell-based; summary of the method: as §3
Mus musculus [16] = test: Antiinflammatory activity in LPS-induced C57BL/6 mouse model of acute lung edema assessed as decrease in lung wet/dry ratio at 20 mg/kg/day, po for 3 days followed by LPS-stimulation measured after 6 hrs; type: functional, organism-based; summary of the method: as §4
Peritoneal macrophage [17] = test: Antiinflammatory activity in C57BL/6 mouse primary peritoneal macrophages assessed as inhibition of LPS-induced MCP1 mRNA expression preincubated for 30 mins followed by LPS stimulation and measured after 6 hrs by qRT-PCR analysis; type: functional, cell-based; summary of the method: as §3
Mus musculus [18] = test: Antiinflammatory activity in oral dosed LPS-induced C57BL/6 mouse model of acute lung injury assessed as reduction in IL-6 levels in BALF for 3 days followed by LPS-stimulation measured after 6 hrs; type: functional, organism-based; summary of the method: as §4
Mus musculus [19] = test: Antiinflammatory activity in oral dosed LPS-induced C57BL/6 mouse model of acute lung injury assessed as reduction in VCAM-1 mRNA expression in lung tissue after 6 hrs by qRT-PCR analysis; type: functional, organism-based; summary of the method: as §2
Mus musculus [20] = test: Antiinflammatory activity in LPS-induced C57BL/6 mouse model of acute lung injury assessed as restoration of normal alveolar structure at 10 to 20 mg/kg/day, po for 3 days followed by LPS-stimulation measured after 6 hrs by haematoxylin and eosin staining-based light microscopic analysis; type: functional, organism-based; summary of the method: as §4
Mus musculus [21] = test: Antiinflammatory activity in oral dosed LPS-induced C57BL/6 mouse model of acute lung injury assessed as reduction in MCP-1 mRNA expression in lung tissue after 6 hrs by qRT-PCR analysis; type: functional, organism-based; summary of the method: as §2
Mus musculus [22] = test: Antiinflammatory activity in oral dosed LPS-induced C57BL/6 mouse model of acute lung injury assessed as reduction in TNF-alpha mRNA expression in lung tissue after 6 hrs by qRT-PCR analysis; type: functional, organism-based; summary of the method: as §2
Mus musculus [23] = species on record: Mus musculus; test: Inhibition of MAPK in C57BL/6 mouse primary peritoneal macrophages assessed as reduction in JNK phosphorylation at 10 uM preincubated for 30 mins followed by LPS-stimulation measured after 20 mins by Western blot analysis; summary of the method: as §5
Mus musculus [24] = test: Antiinflammatory activity in oral dosed LPS-induced C57BL/6 mouse model of acute lung injury assessed as reduction in IL-6 mRNA expression in lung tissue after 6 hrs by qRT-PCR analysis; type: functional, organism-based; summary of the method: as §2
Mus musculus [25] = test: Antiinflammatory activity in LPS-induced C57BL/6 mouse model of acute lung injury assessed as reduction in total protein levels in BALF at 10 to 20 mg/kg/day, po for 3 days followed by LPS-stimulation measured after 6 hrs; type: functional, organism-based; summary of the method: as §4
BEAS-2B = test: Cytotoxicity against human BEAS2B cells up to 50 uM; type: cell-based
Summary of the method: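 BEAS-2B cells pretreated with compound at graded concentrations up to 50 μM for 30 min, then incubated without LPS for 24 h; compared against a DMSO group; n = 3.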

Mus musculus [26] = test: Antiinflammatory activity in oral dosed LPS-induced C57BL/6 mouse model of acute lung injury assessed as reduction in TNFalpha levels in BALF for 3 days followed by LPS-stimulation measured after 6 hrs; type: functional, organism-based; summary of the method: as §4
Mus musculus [27] = species on record: Mus musculus; test: Inhibition of MAPK in C57BL/6 mouse primary peritoneal macrophages assessed as reduction in ERK phosphorylation at 10 uM preincubated for 30 mins followed by LPS-stimulation measured after 20 mins by Western blot analysis; summary of the method: as §5
Mus musculus [28] = test: Antiinflammatory activity in oral dosed LPS-induced C57BL/6 mouse model of acute lung injury assessed as reduction in IL-6 levels in serum for 3 days followed by LPS-stimulation measured after 6 hrs; type: functional, organism-based; summary of the method: as §4
Peritoneal macrophage [29] = test: Antiinflammatory activity in C57BL/6 mouse primary peritoneal macrophages assessed as inhibition of LPS-induced TNFalpha mRNA expression preincubated for 30 mins followed by LPS stimulation and measured after 6 hrs by qRT-PCR analysis; type: functional, cell-based; summary of the method: as §3

CN(C)c1ccccc1C(=O)Nc1ccc2c(c1)CCC2
active: inhibition (Peritoneal macrophage [1]) | inhibition (Peritoneal macrophage [4]) Dose-dependent effect | inhibition (Peritoneal macrophage [5]) | inhibition (Peritoneal macrophage [7]) Dose-dependent effect
> 50%: inhibition at 10 µM (Peritoneal macrophage [2]) | inhibition at 10 µM (Peritoneal macrophage [3])
Stable: Stability [6]

COc1ccc2cc(C(=O)Nc3ccc4c(c3)CCC4)[nH]c2c1
Stable: Stability [6]
> 50%: inhibition at 10 µM (Peritoneal macrophage [2]) | inhibition at 10 µM (Peritoneal macrophage [3])
active: inhibition (Peritoneal macrophage [1]) | inhibition (Peritoneal macrophage [4]) Dose-dependent effect | inhibition (Peritoneal macrophage [5]) | inhibition (Peritoneal macrophage [7]) Dose-dependent effect

O=C(Nc1ccc2c(c1)CCC2)c1cc(O)c(O)c(O)c1
72.2%: inhibition at 10 µM (Peritoneal macrophage [3])
active: Activity (Mus musculus [8]) | inhibition (Peritoneal macrophage [9]) Dose-dependent effect | Activity (Mus musculus [10]) | Activity (Mus musculus [11]) | inhibition (Mus musculus [12]) Dose-dependent effect | inhibition (Peritoneal macrophage [13]) Dose-dependent effect | inhibition (Peritoneal macrophage [4]) Dose-dependent effect | inhibition (Mus musculus [14]) | inhibition (Peritoneal macrophage [15]) Dose-dependent effect | Activity (Mus musculus [16]) | inhibition (Peritoneal macrophage [17]) Dose-dependent effect | inhibition (Mus musculus [18]) Dose-dependent effect | Activity (Mus musculus [19]) | Activity (Mus musculus [20]) | Activity (Mus musculus [21]) | Activity (Mus musculus [22]) | inhibition (Mus musculus [23]) | Activity (Mus musculus [24]) | Activity (Mus musculus [25]) | inhibition (Peritoneal macrophage [7]) Dose-dependent effect | inhibition (Mus musculus [26]) Dose-dependent effect | inhibition (Mus musculus [27]) | inhibition (Mus musculus [28]) Dose-dependent effect | inhibition (Peritoneal macrophage [29]) Dose-dependent effect
1230 nM: IC50 (Peritoneal macrophage [4]; C57BL/6, Peritoneal macrophage)
Non-Toxic: Activity (BEAS-2B)
702 nM: IC50 (Peritoneal macrophage [7]; C57BL/6, Peritoneal macrophage)
Stable: Stability [6]
89%: inhibition at 10 µM (Peritoneal macrophage [2])

O=C(Cc1cccc2ccccc12)Nc1ccc2c(c1)CCC2
Stable: Stability [6]
active: inhibition (Peritoneal macrophage [1]) | inhibition (Peritoneal macrophage [4]) Dose-dependent effect | inhibition (Peritoneal macrophage [5]) | inhibition (Peritoneal macrophage [7]) Dose-dependent effect
> 50%: inhibition at 10 µM (Peritoneal macrophage [2]) | inhibition at 10 µM (Peritoneal macrophage [3])

O=C(NCc1ccccc1)c1cc(O)c(O)c(O)c1
active: inhibition (Peritoneal macrophage [1]) | inhibition (Peritoneal macrophage [5])

CCOc1ccc(NC(=O)c2cc(O)c(O)c(O)c2)cc1
active: inhibition (Peritoneal macrophage [1]) | inhibition (Peritoneal macrophage [5])
